Source: ChEMBL document CHEMBL4732230, “Design, synthesis, and biological evaluation of 4-benzoylamino-1H-pyrazole-3-carboxamide derivatives as potent CDK2 inhibitors” (Eur J Med Chem, 2021)

Experiments:
[1] = target: Cyclin-dependent kinase 1/cyclin B1 (Homo sapiens, UniProt P06493); type: protein-complex assay
CDK2/Cyclin A2 = CDK2/Cyclin A2 (Homo sapiens, UniProt P24941); assay: Inhibition of CDK2/cyclin A2 (unknown origin) using FAM-labeled peptide and ATP as substrate preincubated for 10 mins followed by substrate addition by mobility shift assay; type: protein-complex assay
A2058 = assay: Antiproliferative activity against human A2058 cells assessed as reduction in cell viability measured after 96 hrs by Celltiter-Glo luminescent assay; type: functional, cell-based; settings: A2058, 96 h
In short: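 Cells in DMEM (A2058, MRC5) or RPMI 1640 (MV4-11), each with 10% fetal bovine serum and 1% penicillin/streptomycin. Cells were plated in 96-well plates and exposed to serially concentrated compound for 96 h, with DMSO as control. Viability was read by CellTiter-Glo luminescence and IC50 derived.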

Cyclin-dependent kinase 1/cyclin B1, sequence (P06493 whole entry): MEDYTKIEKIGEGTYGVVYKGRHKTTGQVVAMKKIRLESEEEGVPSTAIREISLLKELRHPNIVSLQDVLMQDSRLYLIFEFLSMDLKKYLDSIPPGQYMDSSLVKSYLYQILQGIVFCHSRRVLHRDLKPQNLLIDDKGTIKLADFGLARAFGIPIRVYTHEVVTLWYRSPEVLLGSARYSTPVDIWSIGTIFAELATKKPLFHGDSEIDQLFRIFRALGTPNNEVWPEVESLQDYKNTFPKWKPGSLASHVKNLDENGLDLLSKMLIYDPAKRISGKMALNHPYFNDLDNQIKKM
Cyclin-dependent kinase 1/cyclin B1, sequence (P14635 whole entry, further chain): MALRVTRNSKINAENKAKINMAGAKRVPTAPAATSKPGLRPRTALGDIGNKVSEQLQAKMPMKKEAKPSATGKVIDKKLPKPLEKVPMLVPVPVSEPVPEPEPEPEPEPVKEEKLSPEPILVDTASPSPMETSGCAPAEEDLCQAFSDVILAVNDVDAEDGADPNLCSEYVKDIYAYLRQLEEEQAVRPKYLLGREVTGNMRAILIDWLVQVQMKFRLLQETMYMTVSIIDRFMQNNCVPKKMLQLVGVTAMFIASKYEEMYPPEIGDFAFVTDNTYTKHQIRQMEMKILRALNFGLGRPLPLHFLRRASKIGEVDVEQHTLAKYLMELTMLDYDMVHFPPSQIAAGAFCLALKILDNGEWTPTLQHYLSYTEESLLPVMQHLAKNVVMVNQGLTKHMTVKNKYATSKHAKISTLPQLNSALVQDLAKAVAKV

| IC50 [1] | IC50 (CDK2/Cyclin A2) | Compound | IC50 (A2058) |
| --- | --- | --- | --- |
| 712 nM | 144 nM | COc1ccc(-c2ccc(F)c(C(=O)Nc3c[nH]nc3C(=O)Nc3ccc(F)cc3)c2F)cn1 | – |
| > 200000 nM | 543 nM | NS(=O)(=O)c1ccc(Nc2nc(-c3cccc(-c4ccccc4)c3)c3nc[nH]c3n2)cc1 | > 100000 nM |
| 496 nM | 210 nM | COC(=O)c1cccc(-c2ccc(F)c(C(=O)Nc3c[nH]nc3C(=O)Nc3ccc(F)cc3)c2F)c1 | – |
| 236 nM | 26 nM | O=C(Nc1ccc(F)cc1)c1n[nH]cc1NC(=O)c1c(F)ccc(-c2cccc(O)c2)c1F | – |
